From PubChem BioAssay
In the library only some 4.1% were active in any assay of this set; here they are far more common.
TbMetRS inhib: T. brucei MetRS inhibitors, primary screen, biochemical, luminescence. 360,000 tested, 0.4% active. purified T. brucei MetRS, ATP depletion, Kinase-Glo luminescence. inhibition, % at 11.9 µM. methionyl-tRNA synthetase (Trypanosoma brucei brucei);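 active = inhibition above a per-plate cutoff of the control wells' mean inhibition plus 3 SD, cut at about 5.5% in these data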
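Dosing: 11.9 µM single point; system: parasite MetRS enzyme; technique: luminescence of leftover ATP; times: 15 min enzyme-compound preincubation, 2 h reaction, 10 min detection, 25 °C; replicates: each compound tested once; read-out basis: percent inhibition relative to median high and low control wells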
SMARCA2 act: SMARCA2 (BRM) function activators, primary screen, cell-based, luminescence, high throughput; AID 652017, 2013; 370,000 tested, 1% active; activation, % at 9.1 µM; MG213 cells, MMTV-luciferase reporter, dexamethasone, overnight; in the data active = activation above about 7.8%
Efflux pump inh: inhibitors of Candida efflux pumps in yeast, primary screen, S. cerevisiae, Nile Red, multiplex; S. cerevisiae Candida pump triplex; inhibition, % at 10 µM; 330,000 tested, 0.44% active;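 active = plate passing quality check with inhibition over a set limit, or well fluorescence over plate mean plus 4 SD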;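 also: Nile Red retained in pooled yeast measured as flow cytometry median fluorescence; higher means more Nile Red kept so more efflux inhibition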
AHR act: AHR activators, primary screen, cell-based, luminescence, luciferase reporter, human; Aryl hydrocarbon receptor (Homo sapiens), P35869; AHR-responsive luciferase reporter cells; activation, % at 5 µM; 320,000 tested, 2.5% active; AID 2796, 2010; in the data active = activation above about 47%
Target sequence (P35869 whole entry, looked up): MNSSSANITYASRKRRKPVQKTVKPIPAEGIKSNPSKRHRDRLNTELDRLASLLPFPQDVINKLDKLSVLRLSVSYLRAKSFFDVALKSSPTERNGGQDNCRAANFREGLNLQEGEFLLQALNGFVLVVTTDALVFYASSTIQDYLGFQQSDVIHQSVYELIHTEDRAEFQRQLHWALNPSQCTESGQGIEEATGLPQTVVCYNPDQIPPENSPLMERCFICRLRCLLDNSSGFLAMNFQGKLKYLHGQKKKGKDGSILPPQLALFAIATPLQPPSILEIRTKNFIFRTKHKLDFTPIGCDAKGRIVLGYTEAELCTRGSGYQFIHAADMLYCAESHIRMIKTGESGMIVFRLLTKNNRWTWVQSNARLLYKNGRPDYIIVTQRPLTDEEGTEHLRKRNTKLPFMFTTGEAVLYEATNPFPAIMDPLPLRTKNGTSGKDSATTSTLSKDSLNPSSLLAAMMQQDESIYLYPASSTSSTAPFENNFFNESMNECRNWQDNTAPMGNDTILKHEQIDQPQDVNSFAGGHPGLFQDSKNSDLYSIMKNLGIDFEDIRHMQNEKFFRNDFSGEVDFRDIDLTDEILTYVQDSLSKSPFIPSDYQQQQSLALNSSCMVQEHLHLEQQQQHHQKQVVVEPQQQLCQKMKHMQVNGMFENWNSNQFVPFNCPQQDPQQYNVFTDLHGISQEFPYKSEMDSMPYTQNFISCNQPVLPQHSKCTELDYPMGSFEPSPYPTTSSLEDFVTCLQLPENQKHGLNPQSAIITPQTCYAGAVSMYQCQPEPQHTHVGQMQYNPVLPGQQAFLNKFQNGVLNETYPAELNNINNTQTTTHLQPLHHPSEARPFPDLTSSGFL
H9c2 TAG inh: inhibitors of triacylglycerol accumulation, primary screen, cell-based, uHTS, fluorescence, H9c2 | H9c2 cells, Nile Red lipid (TAG) fluorescence; cells loaded with 200 µM oleic acid | inhibition, % at 12.5 µM | 230,000 tested, 0.66% active | AID 651582, 2012;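 active = pattern-corrected inhibition of lipid staining of at least 50% with the nuclear-stain viability signal not falling by more than 50%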
Large screens that a line does not name were inactive.

Cc1[nH]c2ccccc2c1C(=O)CCl	none (no result: Efflux pump inh, AHR act)
COc1ccc(CN2CCNC(=O)C2CC(=O)NCC(C)(C)N2CCOCC2)cc1C (centres undefined)	AHR act 61 (no result: H9c2 TAG inh)
O=C(Nc1cccc(C(=O)O)c1)/C(=C/c1ccc([N+](=O)[O-])cc1)NC(=O)c1ccccc1	none
O=C(c1ccc(Br)cc1)c1cc([N+](=O)[O-])ccc1N1CCCCC1	H9c2 TAG inh 59.3
COC(=O)c1ccccc1N/C=C/C(=O)c1ccc(Br)cc1	none (no result: H9c2 TAG inh)
CC(=O)C1=C(C)N(CC(C)C)C(=S)NC1c1ccc(Br)cc1 (centres undefined)	none (no result: TbMetRS inhib, Efflux pump inh, AHR act, H9c2 TAG inh)
O=C1c2ccccc2C(=O)C1c1ccc2ccccc2n1	AHR act 60
CSc1nc(C)c2c(n1)N(c1cccc(C)c1)CC2	none
CCN(CC)CCC(=O)N1C/C(=C/c2ccccc2)C(=O)/C(=C\c2ccccc2)C1	H9c2 TAG inh 50.5 (no result: Efflux pump inh, AHR act)
CN(C)CCNc1oc(-c2cccc(Cl)c2)nc1C#N	AHR act 78 (no result: H9c2 TAG inh)
C[C@H]1COc2c3ccccc3nn21	none (no result: TbMetRS inhib, Efflux pump inh, AHR act, H9c2 TAG inh)
COC(=O)[C@]12C[C@H](CC(=O)NCC34CC5CC(CC(C5)C3)C4)C(=O)N(Cc3ccc(Cl)cc3Cl)C1=C[C@H](C(C)C)O[C@@H]2C1CC1	none (no result: TbMetRS inhib, Efflux pump inh, AHR act, H9c2 TAG inh)
CCOc1ccc(Nc2cc(C)nc3nc(C)nn23)cc1	none
Cc1ccc(S(=O)(=O)Nc2nc(C)c(C(=O)NNS(=O)(=O)c3ccccc3)s2)cc1	none
CNC(=O)/C(C#N)=C/c1c(N2CCN(c3ccccc3)CC2)nc2c(C)cccn2c1=O	AHR act 49 (no result: H9c2 TAG inh)
N/C(=N\OC(=O)c1ccc(Cl)c(Cl)c1)c1ccccn1	AHR act 72 (no result: H9c2 TAG inh)
COc1ccccc1-c1ccc(OCCCN2CCC(C(O)(c3ccccc3)c3ccccc3)CC2)cc1	none (no result: TbMetRS inhib, Efflux pump inh, AHR act, H9c2 TAG inh)
CCOC(=O)[C@@]12CN(C(=O)OC(C)(C)C)CC=C1N(Cc1ccc(OC)cc1)C(=O)[C@H]2CC(=O)N1CCC(c2ccccc2)CC1	none (no result: TbMetRS inhib, Efflux pump inh, AHR act, H9c2 TAG inh)
CCC(=O)N1CCN(c2ccc(NC(=O)c3ccc4c(c3)OCCO4)cc2)CC1	none
[O-][n+]1c2ccccc2c2n1CCCN=C2c1ccc(Cl)cc1	AHR act 51
Cc1nn(-c2ccccc2)c(C)c1/C=N/n1c(-c2ccccc2Br)n[nH]c1=S	AHR act 51
C#CCn1cccc(C(=O)Nc2ccc(OC)cc2)c1=O	none (no result: H9c2 TAG inh)
COc1ccc(NC(=O)c2cc(-c3ccc(C)cc3)on2)cc1OC	none
Cc1ccc(NC(=O)c2cc(=O)[nH]c3ccccc23)cc1	AHR act 76 (no result: H9c2 TAG inh)
COC(=O)c1cccc2c([N+](=O)[O-])c(NC(C)=O)cc(C(=O)OC)c12	none (no result: TbMetRS inhib, Efflux pump inh, AHR act, H9c2 TAG inh)
CC1=Nc2ccccc2/C1=C\c1sc(Nc2ccc(C)cc2)nc1O	AHR act 79.1 (no result: H9c2 TAG inh)
COC(=O)[C@]12C[C@H](CC(=O)N3CCC(c4ccccc4)CC3)C(=O)N(Cc3cccc4ccccc34)C1=C[C@H](C(C)(C)C)O[C@@H]2C	none (no result: TbMetRS inhib, Efflux pump inh, AHR act, H9c2 TAG inh)
CCCNC(=O)c1cc2c3ccccc3n(C)c2s1	AHR act 52
O=[N+]([O-])c1ccc(O)c(Nc2ncnc3ccc(Br)cc23)c1	AHR act 75.4
CC1=Nc2ccccc2/C1=C/c1sc(=O)n(CC(=O)N2CCCC2)c1O	none
O=[N+]([O-])c1cc(-c2nc(-c3ccncc3)no2)ccc1Cl	none (no result: H9c2 TAG inh)
Cn1cc([N+](=O)[O-])c(C(=O)NCc2cc3cc(Cl)ccc3[nH]2)n1	AHR act 48
CC(COc1ccccc1C#N)CN1CCC(C(O)(c2ccccc2)c2ccccc2)CC1 (centres undefined)	none (no result: TbMetRS inhib, Efflux pump inh, AHR act, H9c2 TAG inh)
Cc1cc(SCC(=O)NCCN2C(=O)CSC2=O)nc2c(C)cccc12	none (no result: H9c2 TAG inh)
Cc1cc(C)c(C#N)c(OCC(=O)c2ccccc2)n1	AHR act 51.5
Cc1ccsc1CNc1ncnc2ccc(-c3c(C)noc3C)cc12	AHR act 56
CCOc1ccccc1N=NC1C(=O)N(C(N)=S)N=C1C (centres undefined)	AHR act 65.3 (no result: H9c2 TAG inh)
O=Cc1cccn1-c1cccnc1	SMARCA2 act 7.9
CCOC(=O)CC[C@@H]1CC[C@]2(CCCN(C(=O)C(C)(C)C)C2)O1	none (no result: TbMetRS inhib, Efflux pump inh, AHR act, H9c2 TAG inh)
CCCCNC(=O)C[C@H]1C[C@@]2(C(=O)OC)C(=C[C@H](C3CCCC3)O[C@@H]2C)N(Cc2ccc(Cl)cc2Cl)C1=O	none (no result: TbMetRS inhib, Efflux pump inh, AHR act, H9c2 TAG inh)
O=c1nc(-c2ccccc2)c2cc(Br)ccc2[nH]1	none (no result: H9c2 TAG inh)
N/C(=N\OC(=O)c1cccc(Cl)c1)c1ccccn1	AHR act 70 (no result: H9c2 TAG inh)
